Experiment [1] addresses T1, SULT2B1b C81S, C225S, C278S, S347D (Homo sapiens, UniProt O00204, C225S/C278S/C81S/S347D).
T1 sequence (O00204 1-365 C81S/C225S/C278S/S347D): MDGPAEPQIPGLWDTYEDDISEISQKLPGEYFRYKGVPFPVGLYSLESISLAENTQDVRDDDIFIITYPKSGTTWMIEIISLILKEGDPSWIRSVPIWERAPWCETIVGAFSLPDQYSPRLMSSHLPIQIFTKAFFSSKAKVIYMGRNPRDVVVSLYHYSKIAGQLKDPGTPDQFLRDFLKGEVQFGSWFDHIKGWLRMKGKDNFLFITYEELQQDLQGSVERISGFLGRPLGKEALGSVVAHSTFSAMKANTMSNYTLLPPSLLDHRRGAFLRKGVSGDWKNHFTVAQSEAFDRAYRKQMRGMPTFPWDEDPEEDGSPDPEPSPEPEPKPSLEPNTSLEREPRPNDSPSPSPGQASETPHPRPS
Description: Initial-rate parameters, non DTNB-reactive scaffold. It counts as biochemical.

Experiment [2] has as its target T2, SULT2B1b S347D spin-labeled at residue 247 (Homo sapiens, UniProt O00204, C225S/C278S/C81S/S247C/S347D).
T2 sequence (O00204 1-365 C81S/C225S/S247C/C278S/S347D): T1 sequence (O00204 1-365 C81S/C225S/C278S/S347D) with S247C
Description: Initial-rate parameters, spin-labeled mutant 247. It counts as biochemical.

Experiment [3] concerns the target T3, SULT2B1b S347D (Homo sapiens, UniProt O00204, S347D).
T3 sequence (O00204 1-365 S347D): T1 sequence (O00204 1-365 C81S/C225S/C278S/S347D) with S81C, S225C, S278C
Description: Equilibrium binding via intrinsic fluorescence. The settings on record: for Kd: Kd Quc. The method, boiled down:
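Intrinsic fluorescence titrations of purified His/GST/MBP-tag-cleaved enzyme, excitation 290 nm, in KPO4 (50 mM), pH 7.5, 25 ± 2 °C. […] Triplicate averaged data were fit to a single-site-per-monomer model.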

The target of another experiment is T4, SULT2B1b, S347D, W13A (Homo sapiens, UniProt O00204, S347D/W13A).
T4 sequence (O00204 1-365 W13A/S347D): T1 sequence (O00204 1-365 C81S/C225S/C278S/S347D) with W13A, S81C, S225C, S278C
Description: Initial-rate parameters, direct-contact mutant W13A.

The target in a further experiment is T5, SULT2B1b, S347D, W98A (Homo sapiens, UniProt O00204, S347D/W98A).
T5 sequence (O00204 1-365 W98A/S347D): T1 sequence (O00204 1-365 C81S/C225S/C278S/S347D) with S81C, W98A, S225C, S278C
Briefly: Initial-rate parameters, direct-contact mutant W98A.

The target in another experiment is T6, SULT2B1b, S347D, Y257A (Homo sapiens, UniProt O00204, S347D/Y257A).
T6 sequence (O00204 1-365 Y257A/S347D): T1 sequence (O00204 1-365 C81S/C225S/C278S/S347D) with S81C, S225C, Y257A, S278C
Briefly: Initial-rate parameters, direct-contact mutant Y257A.

For experiment [4], the target named is T3, SULT2B1b S347D. Briefly: Initial-rate 1-HP sulfonation.

Changes are numbered by the printed parent chain.

As for `O=c1c(O)c(-c2ccc(O)c(O)c2)oc2cc(O)cc(O)c12` [quercetin], the Ki in experiment [1] is 0.3 µM; in experiment [2], 0.32 µM; on SULT2B1b, S347D, W13A, 7.5 µM; on SULT2B1b, S347D, W98A, 5.3 µM; on SULT2B1b, S347D, Y257A, 1.6 µM. Also, the Kd at SULT2B1b S347D [3] (enzyme form E (no PAP)) was 5.3 µM; on SULT2B1b S347D [3] (enzyme form E•PAP (PAP 30 μM)), 0.35 µM. Also, at SULT2B1b S347D [3] (saturation with PAPS), the “increase of quercetin affinity” value was found to be 15 fold. Further, on SULT2B1b S347D [4] (affinity less for SULT2B1b than SULT1A1), the “quercetin affinity, SULT2B1b relative to SULT1A1” value is on record as ~ 68 fold. Further, on SULT2B1b S347D [4] (at saturation), the “slowing of turnover at saturating quercetin” value is given as ~ 13 fold. Besides, the “α (fraction of enzyme turnover at saturating inhibitor), quercetin” value at SULT2B1b S347D [4] (saturating PAPS and 1-HP, tag-cleaved enzyme) is 0.08 ± 0.01. On SULT2B1b S347D [4] (saturating quercetin), the “turnover at saturating quercetin” value worked out at 0.20 ± 0.02 s⁻¹.

These data come from PMC9260854 (Biochemistry, 2022).
